≈ marks a conversion by molar mass, not a printed value.
How the values were obtained:
[1] = tested on: Escherichia coli; experiment: Antibacterial activity in vitro against Escherichia coli Vogel; type: functional
In short: (§1)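 Standard microtitration broth assay against a panel of 10 Gram-positive and Gram-negative organisms. MIC read in µg/mL and averaged over multiple experiments.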

[2] = tested on: Streptococcus pyogenes; experiment: Compounds were evaluated in vivo for antibacterial activity for mouse protection against Streptococcus pyogenes C 203 after oral administration; type: functional; conditions: for ED50: Streptococcus pyogenes, C 203, po, read-out: PD50
[3] = tested on: Staphylococcus aureus; experiment: Minimum inhibitory concentration was evaluated in vitro against Staphylococcus aureus UC 76; type: functional; in short: as §1
[4] = tested on: Pseudomonas aeruginosa; experiment: Minimum inhibitory concentration was evaluated in vitro against Pseudomonas aeruginosa UI-18; type: functional; in short: as §1
[5] = tested on: Streptococcus pneumoniae; experiment: Minimum inhibitory concentration was evaluated in vitro against Streptococcus pneumoniae SV-1; type: functional; in short: as §1
[6] = tested on: Klebsiella pneumoniae; experiment: Minimum inhibitory concentration was evaluated in vitro against Klebsiella pneumoniae MGH2; type: functional; in short: as §1
[7] = tested on: Providencia rettgeri; experiment: Minimum inhibitory concentration was evaluated in vitro against Providencia rettgeri M1771; type: functional; in short: as §1
[8] = tested on: Enterococcus faecalis; experiment: Minimum inhibitory concentration was evaluated in vitro against Enterococcus faecalis MGH-2; type: functional; in short: as §1
[9] = tested on: Streptococcus pyogenes; experiment: Minimum inhibitory concentration was evaluated in vitro against Streptococcus pyogenes C 203; type: functional; in short: as §1
[10] = tested on: Enterobacter cloacae; experiment: Minimum inhibitory concentration in vitro against Enterobacter cloacae MA 2646; type: functional
[11] = tested on: Streptococcus pyogenes; experiment: Antibacterial activity measured as mouse protection against Streptococcus pyogenes C 203 after subcutaneous administration; type: functional; conditions: for ED50: Streptococcus pyogenes, C 203, sc, read-out: PD50
[12] = tested on: Escherichia coli; experiment: Antibacterial activity against Escherichia coli Vogel after oral administration in mouse; type: functional; conditions: for ED50: Escherichia coli, po, read-out: PD50
[13] = Clonogenic cytotoxicity against hamster V-79 cells; type: functional, Cricetulus griseus, V79
In short: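 Chinese hamster V-79 cells grown overnight, then drug-treated for 3 h at 37 °C. Medium is replaced with fresh medium and cells are incubated 5 days to allow colony formation. IC50 (µg/mL) is the concentration inhibiting colony formation by 50% relative to control.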

[14] = tested on: Escherichia coli; experiment: Antibacterial activity against Escherichia coli Vogel after subcutaneous administration in mouse; type: functional; conditions: Escherichia coli, sc; read-out: PD50
[15] = tested on: Staphylococcus aureus; experiment: Minimum inhibitory concentration was evaluated in vitro against Staphylococcus aureus H 228; type: functional; in short: as §1
[16] = species on record: Mus musculus; experiment: Compounds were evaluated for phototoxicity no-effect dose in mouse; type: functional
In short: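 Depilated female CD-1 mice, five per dose plus controls. Animals are dosed orally and then exposed daily to UV-A (320–400 nm) for 3 h, for up to 4 days or until a definite positive response. Redness or erythema relative to controls, read 24 h after irradiation, counts as positive. Reported as the highest dose with no effect (mg/kg).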

[17] = Escherichia coli, read-out: MIC
[18] = Staphylococcus aureus, read-out: MIC
[19] = Pseudomonas aeruginosa, read-out: MIC
[20] = Streptococcus pneumoniae, read-out: MIC
[21] = Klebsiella pneumoniae, read-out: MIC
[22] = Providencia rettgeri, read-out: MIC
[23] = Enterococcus faecalis, read-out: MIC
[24] = Streptococcus pyogenes, read-out: MIC
[25] = Enterobacter cloacae, read-out: MIC

Compound | MIC [1, 17] [µg/mL] | ED50 [2] [mg/kg] | MIC [3, 18] [µg/mL] | MIC [4, 19] [µg/mL] | MIC [5, 20] [µg/mL] | MIC [6, 21] [µg/mL] | MIC [7, 22] [µg/mL] | MIC [8, 23] [µg/mL] | MIC [9, 24] [µg/mL] | MIC [10, 25] [µg/mL] | ED50 [11] [mg/kg] | Cytotoxicity [13] [µg/mL] | ED50 [14] [mg/kg] | MIC [15, 18] [µg/mL] | ED50 [12] [mg/kg] | Dose [16] [mg/kg] | also measured
C[C@@H](N)[C@@H]1CCN(c2c(F)c(N)c3c(=O)c(C(=O)O)cn(C4CC4)c3c2F)C1 | 0.025 (≈ 0.0637 µM) | 2 | 0.003 (≈ 0.00765 µM) | 0.4 (≈ 1.02 µM) | 0.006 (≈ 0.0153 µM) | 0.025 (≈ 0.0637 µM) | 0.05 (≈ 0.127 µM) | 0.006 (≈ 0.0153 µM) | 0.006 (≈ 0.0153 µM) | 0.025 (≈ 0.0637 µM) | 0.2 | <7.8 | 0.7 | 0.003 (≈ 0.00765 µM) |  |  | PD50 [12]: 4 mg/kg
NC1CCN(c2c(F)cc3c(=O)c(C(=O)O)cn(C4CC4)c3c2C(F)(F)F)C1 (centres undefined) | 0.1 (≈ 0.25 µM) |  |  |  |  |  |  |  |  | 0.1 (≈ 0.25 µM) | 22 | 250 | 1 | 0.2 (≈ 0.501 µM) | 3 | >100 | 
CNC(C)C1CCN(c2cc3c(c(N)c2F)c(=O)c(C(=O)O)cn3C2CC2)C1 (racemic) | 0.1 (≈ 0.257 µM) | 8 | 0.006 (≈ 0.0154 µM) | 1.6 (≈ 4.12 µM) | 0.013 (≈ 0.0335 µM) | 0.2 (≈ 0.515 µM) | 0.4 (≈ 1.03 µM) | 0.025 (≈ 0.0644 µM) | 0.025 (≈ 0.0644 µM) | 0.1 (≈ 0.257 µM) | 1 | 290 |  | 0.05 (≈ 0.129 µM) |  | >100 | 
CC(N)C1CCN(c2c(F)cc3c(=O)c(C(=O)O)cn(C4CC4)c3c2C(F)(F)F)C1 (racemic) |  |  |  |  |  |  |  |  |  |  |  | 19 |  |  |  | >100 | MIC [1]: 0.2 µg/mL (≈ 0.468 µM); PD50 [2]: 0.7 mg/kg; MIC [3]: 0.006 µg/mL (≈ 0.014 µM); MIC [4]: 1.6 µg/mL (≈ 3.74 µM); MIC [5]: 0.006 µg/mL (≈ 0.014 µM); MIC [6]: 0.2 µg/mL (≈ 0.468 µM); MIC [7]: 0.4 µg/mL (≈ 0.936 µM); MIC [8]: 0.025 µg/mL (≈ 0.0585 µM); MIC [9]: 0.006 µg/mL (≈ 0.014 µM); MIC [10]: 0.2 µg/mL (≈ 0.468 µM); PD50 [11]: 0.3 mg/kg; MIC [15]: 0.013 µg/mL (≈ 0.0304 µM)
CCN[C@H](C)[C@@H]1CCN(c2nc3c(cc2F)c(=O)c(C(=O)O)cn3C2CC2)C1 | 0.1 (≈ 0.257 µM) | 6 | 0.025 (≈ 0.0644 µM) | 1.6 (≈ 4.12 µM) | 0.025 (≈ 0.0644 µM) | 0.2 (≈ 0.515 µM) | 1.6 (≈ 4.12 µM) | 0.05 (≈ 0.129 µM) | 0.05 (≈ 0.129 µM) | 0.4 (≈ 1.03 µM) | 4 | 87 | 6 | 0.05 (≈ 0.129 µM) | 7 |  | 
COc1c(N2CC[C@@H]([C@@H](C)N)C2)c(F)cc2c(=O)c(C(=O)O)cn(C3CC3)c12 | 0.05 (≈ 0.128 µM) | 6 | 0.003 (≈ 0.0077 µM) | 0.8 (≈ 2.05 µM) | 0.013 (≈ 0.0334 µM) | 0.1 (≈ 0.257 µM) | 0.2 (≈ 0.514 µM) | 0.025 (≈ 0.0642 µM) | 0.013 (≈ 0.0334 µM) | 0.05 (≈ 0.128 µM) | 1 | 41 |  | 0.025 (≈ 0.0642 µM) |  |  | 
CN[C@H](C)[C@@H]1CCN(c2c(F)c(N)c3c(=O)c(C(=O)O)cn(C4CC4)c3c2F)C1 | 0.05 (≈ 0.123 µM) |  | 0.003 (≈ 0.00738 µM) | 0.8 (≈ 1.97 µM) | 0.006 (≈ 0.0148 µM) | 0.1 (≈ 0.246 µM) | 0.2 (≈ 0.492 µM) | 0.013 (≈ 0.032 µM) | 0.006 (≈ 0.0148 µM) | 0.05 (≈ 0.123 µM) |  | 24 |  | 0.006 (≈ 0.0148 µM) |  | <30 | 
CCN[C@H](C)[C@H]1CCN(c2c(F)c(N)c3c(=O)c(C(=O)O)cn(C4CC4)c3c2F)C1 (racemic) | 0.025 (≈ 0.0595 µM) | 0.3 | 0.003 (≈ 0.00714 µM) | 0.8 (≈ 1.9 µM) | 0.003 (≈ 0.00714 µM) | 0.05 (≈ 0.119 µM) | 0.1 (≈ 0.238 µM) | 0.013 (≈ 0.0309 µM) | 0.003 (≈ 0.00714 µM) | 0.025 (≈ 0.0595 µM) | 0.3 | 42 | 1 | 0.003 (≈ 0.00714 µM) | 2 |  | 
CCN[C@H](C)[C@@H]1CCN(c2c(F)c(N)c3c(=O)c(C(=O)O)cn(C4CC4)c3c2F)C1 | 0.05 (≈ 0.119 µM) | 1 | 0.003 (≈ 0.00714 µM) | 1.6 (≈ 3.81 µM) | 0.003 (≈ 0.00714 µM) | 0.1 (≈ 0.238 µM) | 0.2 (≈ 0.476 µM) | 0.025 (≈ 0.0595 µM) | 0.003 (≈ 0.00714 µM) | 0.1 (≈ 0.238 µM) | 0.5 | 15 |  | 0.006 (≈ 0.0143 µM) |  |  | 
